The source made the active and inactive calls.
What was measured:
[1] = test system: Trypanosoma cruzi; assay: Antitrypanosomal activity against Trypanosoma cruzi Berenice-78 infected in mongrel dog assessed as reduction in parasite-induced intrafascicular collagen deposition in right atrium at 12 mg/kg, po BID after 180 days […]; format: functional, organism-based; set-up: dose 12 mg/kg; conditions: Cardiac atrium
[2] = test system: Trypanosoma cruzi; assay: Antitrypanosomal activity against Trypanosoma cruzi Berenice-78 infected in mongrel dog assessed as reduction in parasite-induced intrafascicular collagen deposition in right atrium at 7 mg/kg, po BID after 180 days […]; format: functional, organism-based; set-up: dose 7 mg/kg; conditions: Cardiac atrium
[3] = test system: Canis familiaris; assay: Toxicity in mongrel dog infected with Trypanosoma cruzi Y assessed as weight loss at 12 mg/kg, po BID for 90 days started 12 to 22 days postinfection measured after 6 months; format: organism-based, Canis lupus familiaris; set-up: dose 12 mg/kg, route oral; conditions: in vivo, 4383 h
In short: (§1)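 Body weight gain, in kg, was recorded for infected dogs 1 day and 6 months after the end of oral b.i.d. treatment. Treated animals were compared with infected untreated and noninfected control groups.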

[4] = test system: Canis familiaris; assay: Toxicity in mongrel dog infected with Trypanosoma cruzi Y assessed as weight loss at 7 mg/kg, po BID for 90 days started 12 to 22 days postinfection measured after 6 months; format: organism-based, Canis lupus familiaris; set-up: dose 7 mg/kg, route oral; conditions: in vivo, 4383 h; in short: as §1
[5] = test system: Trypanosoma cruzi; assay: Antimicrobial activity against Trypanosoma cruzi Y infected in mongrel dog assessed as suppression of microbial proliferation at 12 mg/kg, po BID started 12 to 22 days postinfection measured after 1 day; format: functional, organism-based; set-up: dose 12 mg/kg
In short: (§2)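 Mongrel dogs, 4 months old, dewormed and vaccinated, were inoculated with 2.0 × 10^3 bloodstream trypomastigotes/kg. Oral b.i.d. (q12h) dosing began 12 to 22 days postinfection, once parasitemia appeared. Dosing ran 90 days at 12 mg/kg and 60 days at 7 mg/kg, with 5 dogs per group. Parasitemia was read by fresh-blood examination of marginal ear vein blood from day 10 of infection until parasites were undetectable.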

[6] = test system: Trypanosoma cruzi; assay: Antimicrobial activity against Trypanosoma cruzi Y infected in mongrel dog assessed as suppression of microbial proliferation at 7 mg/kg, po BID started 12 to 22 days postinfection measured after 1 day; format: functional, organism-based; set-up: dose 7 mg/kg; in short: as §2
[7] = test system: Trypanosoma cruzi; assay: Antimicrobial activity against Trypanosoma cruzi Berenice-78 infected in mongrel dog assessed as survival of dog at 7 mg/kg, po BID started 12 to 22 days postinfection measured after 1 day; format: functional
In short: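 Four-month-old mongrel dogs (five per group) received 2.0 × 10^3 Y or Berenice-78 bloodstream trypomastigotes/kg. Oral dosing began 12–22 days postinfection, when parasitemia was detected by fresh blood examination: 12 mg/kg q12h for 90 days, or 7 mg/kg q12h for 60 days. Ear-vein blood was checked from day 10. Mortality was expressed as the cumulative percentage of dead animals.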

[8] = test system: Trypanosoma cruzi; assay: Antimicrobial activity against Trypanosoma cruzi Y infected in mongrel dog assessed as parasite level in blood of dog at 12 mg/kg, po BID started 12 to 22 days postinfection measured after 6 months by PCR analysis; format: functional
In short: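 Blood PCR for T. cruzi on treated dogs (n = 5 per group) at 1 and 6 months posttreatment. Each reaction took 2 μl blood DNA template in Tris-HCl pH 9.0, 75 mM KCl, 3.5 mM MgCl2 and 0.2 mM dNTPs. Cycling was 95°C 5 min, then 2 cycles annealing at 30°C, 33 cycles at 40°C, and 72°C 5 min. Products were run on 6% polyacrylamide and silver stained. Reported as rate of positive animals.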

[9] = test system: Canis familiaris; assay: Immunostimulatory activity in mongrel dog infected with Trypanosoma cruzi Y assessed as production of antibody IgG at 12 mg/kg, po BID for 90 days measured up to 30 days by ELISA; format: functional, organism-based; set-up: dose 12 mg/kg; conditions: Canis lupus familiaris
In short: (§3)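 Serum was taken before inoculation and then monthly until 6 months posttreatment, and stored at −80°C. ELISA plates were coated with alkaline extract of Y-strain parasites grown to exponential phase in LIT medium. Bound total IgG or IgG2 was detected with peroxidase-labeled anti-dog conjugates and read at 490 nm. Cutoff was the mean absorbance of 10 uninfected dogs plus 2 SD.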

[10] = test system: Canis familiaris; assay: Immunostimulatory activity in mongrel dog infected with Trypanosoma cruzi Y assessed as production of antibody IgG2 at 12 mg/kg, po BID for 90 days measured up to 30 days by ELISA; format: functional, organism-based; set-up: dose 12 mg/kg; conditions: Canis lupus familiaris; in short: as §3
[11] = test system: Canis familiaris; assay: Immunostimulatory activity in mongrel dog infected with Trypanosoma cruzi Y assessed as production of antibody IgG at 7 mg/kg, po BID for 90 days measured up to 30 days by ELISA; format: functional, organism-based; set-up: dose 7 mg/kg; conditions: Canis lupus familiaris; in short: as §3
[12] = test system: Canis familiaris; assay: Immunostimulatory activity in mongrel dog infected with Trypanosoma cruzi Y assessed as production of antibody IgG2 at 7 mg/kg, po BID for 90 days measured up to 30 days by ELISA; format: functional, organism-based; set-up: dose 7 mg/kg; conditions: Canis lupus familiaris; in short: as §3
[13] = test system: Canis familiaris; assay: Immunostimulatory activity in mongrel dog infected with Trypanosoma cruzi Berenice-78 assessed as production of antibody IgG2 at 12 mg/kg, po BID for 90 days measured up to 30 days by ELISA; format: functional, organism-based; set-up: dose 12 mg/kg; conditions: Canis lupus familiaris; in short: as §3
[14] = test system: Canis familiaris; assay: Immunostimulatory activity in mongrel dog infected with Trypanosoma cruzi Berenice-78 assessed as production of antibody IgG at 7 mg/kg, po BID for 90 days measured up to 30 days by ELISA; format: functional, organism-based; set-up: dose 7 mg/kg; conditions: Canis lupus familiaris; in short: as §3
[15] = test system: Trypanosoma cruzi; assay: Antitrypanosomal activity against Trypanosoma cruzi Y infected in mongrel dog assessed as reduction in parasite-induced intrafascicular collagen deposition in right atrium at 12 mg/kg, po BID after 180 days; conditions: Cardiac atrium

Structure (SMILES): C[C@@H](c1nc(-c2ccc(C#N)cc2)cs1)[C@](O)(Cn1cncn1)c1ccc(F)cc1F [RAVUCONAZOLE]
- Activity [1]: Active
- Activity [2]: Active
- Activity [3]: Non-toxic
- Activity [4]: Non-toxic
- Activity [5]: Non-toxic
- Activity [6]: Non-toxic
- Activity [7]: 100%
- Activity [8]: 60%
- Activity [9]: Active
- Activity [10]: Active
- Activity [11]: Active
- Activity [12]: Active
- Activity [13]: Active
- Activity [14]: Active
- Activity [15]: Active
